Experimental findings from ChEMBL document CHEMBL4196106, “From Naproxen Repurposing to Naproxen Analogues and Their Antiviral Activity against Influenza A Virus” (J Med Chem, 2018) are described below.

What is called IC50 is the midpoint of a concentration-inhibition curve. Usually Ki stands for a measure of affinity in units of concentration, obtained from inhibition or displacement. Higher therefore signals a looser hold on the target.

The subject of series [1] is Influenza A virus. In words: Antiviral activity against Influenza A virus (A/Puerto Rico/8/1934(H1N1)) infected in C57BL/6J mouse assessed as increase in mouse survival at 8 mg/mouse/day, ip qd treated up to day 2 starting at 5 to 10 mins post infection measured at day 12. It counts as functional, organism-based. The method, boiled down:
(§1)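 Intranasal A/PR/8/34 challenge at 500 PFU in female C57BL/6J mice, 5–6 weeks old, under ketamine/xylazine. Dosing was i.p. once daily on days 0, 1 and 2, starting 5–10 min post-inoculation; 1 mg/mouse is 50 mg/kg and 8 mg/mouse is 400 mg/kg. There were 10 mice per group, with saline vehicle. Survival and body weight were scored daily, with 20% weight loss as the mortality endpoint.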

The nature of series [2]: Safety index, ratio of compound CC50 to naproxen CC50 for MDCK cells by MTT assay. The note with it: dog. It counts as ADME, cell-based, Canis lupus familiaris. A general note: Tetrazolium dyes change colour on reduction, which living cells bring about.
The nature of series [3]: Selectivity index, ratio of CC50 for MDCK cells to IC50 for pandemic Influenza A virus (A/Netherlands/602/09(H1N1)) infected in MDCK cells at MOI of 10^-3 after 18 hrs. It counts as toxicity, cell-based. The note with it: dog, read-out: Ratio CC50/IC50.
Series [4] relates to Influenza A virus. Description: Antiviral activity against Influenza A virus (A/Puerto Rico/8/1934(H1N1)) infected in C57BL/6J mouse assessed as decrease in viral load in bronchoalveolar lavage at 1 mg/mouse/day, ip qd treated up to day 2 starting at 5 to 10 mins post infection relative to control. It counts as functional. The method, boiled down: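 Female C57BL/6J mice, 5–6 weeks old, were anaesthetised with ketamine/xylazine (43/5 mg/kg) and inoculated intranasally with A/PR/8/34 at 500 PFU. Treatment was i.p. once daily on days 0, 1 and 2, starting 5–10 min after inoculation; 1 mg/mouse is 50 mg/kg and 8 mg/mouse is 400 mg/kg. BAL infectious titre was measured by plaque assay against saline-treated mice.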

Series [5] is described as follows: Selectivity index, ratio of CC50 for MDCK cells to IC50 for Influenza A virus (A/Udorn/1972 (H3N2)) infected in MDCK cells at MOI of 2 after 18 hrs. It counts as toxicity, cell-based. The note with it: dog, read-out: Ratio CC50/IC50.
For series [6], the system named is Influenza A virus. In words: Potency index, ratio of naproxen IC50 to compound IC50 for Influenza A virus (A/WSN/1933(H1N1)) infected in MDCK cells at MOI of 2 after 18 hrs by immunofluorescence analysis. The format is functional.
A further series relates to MDCK. Description: Inhibition of nucleoprotein/polymerase acidic protein (1 to 27 residues) interaction in Influenza A virus (A/WSN/1933 (H1N1)) infected in MDCK cells by Western blot analysis. It counts as cell-based. The method, boiled down:
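MDCK cells were infected with A/WSN/33 at MOI 2 for 18 h and lysed in PBS with protease inhibitors and 0.5% NP40 by freezing; nucleic acids were not digested. Streptavidin beads loaded with 250 µM biotinylated PA(1-27) were incubated with the lysate 18 h at 4 °C, with or without compound. Bound NP was detected by anti-NP monoclonal western blot.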

The subject of series [7] is Influenza A virus. In words: Antiviral activity against Influenza A virus (A/Udorn/1972 (H3N2)) infected in MDCK cells at MOI of 2 assessed as decrease in viral load after 18 hrs by immunofluorescence analysis. It counts as functional, organism-based. A digest of the protocol: (§2)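 MDCK or A549 cells, 0.32 x 10^6 per well, were held 24 h serum-free to 80% confluence and then infected at MOI 2. Compound (0.1–500 µM) or vehicle was added right after virus adsorption. At 18 h, viral NP was read by immunofluorescence and corrected for cell number by DAPI. Runs were in triplicate, repeated at least twice, and IC50 came from a dose-response fit.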

The test system of series [8] is Influenza A virus. In words: Antiviral activity against Influenza A virus (A/WSN/1933(H1N1)) infected in MDCK cells at MOI of 10^-3 assessed as decrease in viral load after 48 hrs by crystal violet staining-based plaque assay. It counts as functional, organism-based. The method, boiled down:
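Serum-starved MDCK cells, 0.32 x 10^6 per well, were infected with A/WSN/33 at MOI 10^-3 (multi-cycle). Compound (0.1–500 µM) or vehicle was added immediately after adsorption. After 48 h, titres in clarified supernatant were read by plaque assay with crystal violet. Runs were in triplicate, repeated at least twice, and IC50 came from a dose-response fit.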

In series [9] the test system is Influenza A virus. Description: Antiviral activity against Influenza A virus (A/Udorn/1972 (H3N2)) infected in MDCK cells at MOI of 0.2 assessed as decrease in viral load after 18 hrs by immunofluorescence analysis. It counts as functional, organism-based.
Series [10] has as its system Influenza A virus. In words: Stabilization of Influenza A virus nucleoprotein assessed as melting temperature at 5 to 15 uM measured for 10 mins.
Series [11] relates to Influenza A virus. Description: Antiviral activity against Influenza A virus (A/Puerto Rico/8/1934(H1N1)) infected in C57BL/6J mouse assessed as recovery of weight loss at 8 mg/mouse/day, ip qd treated up to day 2 starting at 5 to 10 mins post infection measured up to day 12 relative to control. It counts as functional. The method, boiled down:
as §1

Series [12] deals with PA/PB1 (Influenza A virus (A/Puerto Rico/8/1934(H1N1)), UniProt P03431+P03433). Description: Binding affinity to biotin labelled Influenza A virus polymerase acidic protein (1 to 27 residues) by surface plasmon resonance analysis. It counts as protein assay. The method, boiled down:
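Biotinylated PA(1-27) was captured on the chip at about 1500 RU, with a scrambled peptide on the same chip at similar RU. NP (12–2500 nM), alone or as NP-DNA complex, was injected with or without compound up to 50 µM. Running buffer was 20 mM Tris-HCl pH 7.4, 300 mM NaCl, 0.005% P20, at 25 °C and 30 µl/min. Regeneration used guanidinium chloride then 10 mM NaOH.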

For series [13], the system named is Influenza A virus. Description: Antiviral activity against Influenza A virus (A/WSN/1933(H1N1)) infected in MDCK cells at MOI of 2 assessed as decrease in viral load after 18 hrs by immunofluorescence analysis. It counts as functional, organism-based. The method, boiled down:
as §2

In series [14] the test system is Influenza A virus. Description: Antiviral activity against pandemic Influenza A virus (A/Netherlands/602/09(H1N1)) infected in MDCK cells at MOI of 10^-3 assessed as decrease in viral load after 18 hrs by immunofluorescence analysis. It counts as functional, organism-based.
For a further series, the system named is A549. Description: Downregulation of COX2 level in human A549 cells infected with Influenza A virus at MOI of 2 at 100 uM after 18 hrs in presence of gamma-ATP by immunofluorescence analysis. It counts as cell-based. The note with it: a549, 18 h. A digest of the protocol: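 A549 cells were pretreated with compound for 30 min, then either infected with IAV at MOI 2 for 18 h or activated with 100 µM γ-ATP for 1 h with or without compound. Cells were fixed in 3% PFA and permeabilised with 0.1% triton. COX2 was immunostained overnight with a primary antibody and detected with an Alexa 647 secondary.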

Series [15] has as its system Influenza A virus. In words: Antiviral activity against Influenza A virus (A/Puerto Rico/8/1934(H1N1)) infected in ip dosed C57BL/6J mouse assessed as increase in mouse survival administered once daily treated up to day 2 starting at 5 to 10 mins post infection. It counts as functional, organism-based. The method, boiled down:
as §1

Series [16] concerns Influenza A virus. Description: Antiviral activity against Influenza A virus (A/Udorn/1972 (H3N2)) infected in human A549 cells assessed as decrease in viral load after 18 hrs by immunofluorescence analysis. The note with it: A549, 18 h. The format is functional, organism-based. A digest of the protocol: as §2
Series [17] relates to Influenza A virus. In words: Antiviral activity against Influenza A virus (A/Puerto Rico/8/1934(H1N1)) infected in C57BL/6J mouse assessed as survival at 1 to 8 mg/mouse/day, ip qd treated up to day 2 starting at 5 to 10 mins post infection measured at day 12 relative to control. The format is functional. A digest of the protocol:
as §1

Active and inactive are the calls of the source. No cut-off for these calls is given here.

In the case of `COc1ccc2cc(-c3c(C(=O)[O-])cccc3C(=O)[O-])ccc2c1.[Na+].[Na+]`, in the series with Influenza A virus [1], the outcome was Active. Moreover, in series [2], the selectivity ratio was determined as 10. Moreover, the results for the selectivity ratio at 18 h in [3] and in [5] were 7220 and 650, respectively. Moreover, in the series on Influenza A virus [4], the “fold change (FC)” value is on record as 6. For the same molecule, in the series on Influenza A virus [6], the “Ratio IC50” value is 5. Besides, in the series with MDCK, the “inhibition (active/not active)” value was “Active”. The IC50 with Influenza A virus [7] was 20 µM; with Influenza A virus [8], 2.9 µM; in the series with Influenza A virus [9], 7 µM; in the series with Influenza A virus [13], 19 µM; with Influenza A virus [14], 1.8 µM; in the series on Influenza A virus [16], 25 µM. Also, in the series with Influenza A virus [10], the Tm is 46 °C. The Activity in the series on Influenza A virus [11] is 5%; with A549, “Non-Toxic”; in the series on Influenza A virus [15], “Dose-dependent effect”. In addition, in [12], the affinity corresponds to a Ki of 30 µM. In the series on Influenza A virus [17], the Survival is reported as 70%.
